# Source: article PMC3625064 (Molecular cell, 2012)
# “Also recorded” adds a separate entry of the source. No end group written: not given here.
# T1: LSD2 (Homo sapiens, UniProt Q8NB78)
# T1 sequence (Q8NB78 1-822): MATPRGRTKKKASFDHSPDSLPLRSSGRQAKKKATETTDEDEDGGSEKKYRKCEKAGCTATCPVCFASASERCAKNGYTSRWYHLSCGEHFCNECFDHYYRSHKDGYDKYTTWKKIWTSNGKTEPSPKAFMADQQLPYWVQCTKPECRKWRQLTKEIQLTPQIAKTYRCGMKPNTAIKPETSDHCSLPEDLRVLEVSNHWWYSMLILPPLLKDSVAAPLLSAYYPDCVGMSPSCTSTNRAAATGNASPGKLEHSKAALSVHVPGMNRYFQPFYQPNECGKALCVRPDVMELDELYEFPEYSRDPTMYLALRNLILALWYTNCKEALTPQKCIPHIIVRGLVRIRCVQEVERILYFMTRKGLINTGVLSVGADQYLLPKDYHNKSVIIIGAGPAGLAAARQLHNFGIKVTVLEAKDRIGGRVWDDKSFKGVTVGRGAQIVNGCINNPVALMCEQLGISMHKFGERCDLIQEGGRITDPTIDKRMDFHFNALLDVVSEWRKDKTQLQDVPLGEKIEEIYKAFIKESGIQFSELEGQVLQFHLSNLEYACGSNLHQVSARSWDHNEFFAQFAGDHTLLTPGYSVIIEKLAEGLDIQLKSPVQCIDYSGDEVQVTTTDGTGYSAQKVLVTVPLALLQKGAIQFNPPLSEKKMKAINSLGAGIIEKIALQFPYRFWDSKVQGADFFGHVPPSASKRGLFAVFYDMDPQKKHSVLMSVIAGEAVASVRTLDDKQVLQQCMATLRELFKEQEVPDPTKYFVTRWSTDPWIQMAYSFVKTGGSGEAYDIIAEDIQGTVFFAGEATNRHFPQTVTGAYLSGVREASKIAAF
# Molecular target: T1, LSD2
# Assay: GST pull-down of His-LSD2
# Type: binding
# Settings: GST pull-down of purified His-LSD2; SDS-PAGE, Coomassie blue staining
# Procedure, shortened: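 GST and GST-tagged wild-type or mutant NPAC proteins (linker-region and binding-site mutants) were used to pull down purified His-LSD2. His-LSD2 in input and bound fractions was resolved by SDS-PAGE and stained with Coomassie blue.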
row,Molecule,LSD2 binding / interaction
1,"NP.d7: residues 152–186, containing the AT-hook motif (SERGSKSPLKRAQEQSPRKRGRPPKDEKDLTIPES; also: GST fusion, end not given here)","but not NP.d7 (residues 152–186, containing the AT-hook motif, lane 4), was sufficient for LSD2 interaction"
2,"NP.d1: PWWP domain, residues 1–150; GST-tagged (protein, left off: GST, end not stated, kept) MAAVSLRLGDLVWGKLGRYPPWPGKIVNPPKDLKKPRGKKCFFVKFFGTEDHAWIKVEQLKPYHAHKEEMIKINKGKRFQQAVDAVEEFLRRAKGKDQTSSHNSSDDKNRRNSSEERSRPNSGDEKRKLSLSEGKVKKNMGEGKKRVSSG",Neither the PWWP domain (NP.d1) nor the dehydrogenase domain (NP.d5) interacted with LSD2
3,"NP.d4: truncation protein containing the linker region, residues 152–553; GST-tagged (protein, left off: GST, end not stated, kept) SERGSKSPLKRAQEQSPRKRGRPPKDEKDLTIPESSTVKGMMAGPMAAFKWQPTASEPVKDADPHFHHFLLSQTEKPAVCYQAITKKLKICEEETGSTSIQAADSTAVNGSITPTDKKIGFLGLGLMGSGIVSNLLKMGHTVTVWNRTAEKCDLFIQEGARLGRTPAEVVSTCDITFACVSDPKAAKDLVLGPSGVLQGIRPGKCYVDMSTVDADTVTELAQVIVSRGGRFLEAPVSGNQQLSNDGMLVILAAGDRGLYEDCSSCFQAMGKTSFFLGEVGNAAKMMLIVNMVQGSFMATIAEGLTLAQVTGQSQQTLLDILNQGQLASIFLDQKCQNILQGNFKPDFYLKYIQKDLRLAIALGDAVNHPTPMAAAANEVYKRAKALDQSDNDMSAVYRAYIH",capable of directly interacting with LSD2; also recorded: did not adversely affect LSD2 binding
4,"NP.d2: truncation protein containing the linker region, residues 1–252; GST-tagged (protein, left off: GST, end not stated, kept) MAAVSLRLGDLVWGKLGRYPPWPGKIVNPPKDLKKPRGKKCFFVKFFGTEDHAWIKVEQLKPYHAHKEEMIKINKGKRFQQAVDAVEEFLRRAKGKDQTSSHNSSDDKNRRNSSEERSRPNSGDEKRKLSLSEGKVKKNMGEGKKRVSSGSSERGSKSPLKRAQEQSPRKRGRPPKDEKDLTIPESSTVKGMMAGPMAAFKWQPTASEPVKDADPHFHHFLLSQTEKPAVCYQAITKKLKICEEETGSTSIQ",capable of directly interacting with LSD2; also recorded: did not adversely affect LSD2 binding
5,"NP.d5: dehydrogenase domain, residues 262–553; GST-tagged (protein, left off: GST, end not stated, kept) SITPTDKKIGFLGLGLMGSGIVSNLLKMGHTVTVWNRTAEKCDLFIQEGARLGRTPAEVVSTCDITFACVSDPKAAKDLVLGPSGVLQGIRPGKCYVDMSTVDADTVTELAQVIVSRGGRFLEAPVSGNQQLSNDGMLVILAAGDRGLYEDCSSCFQAMGKTSFFLGEVGNAAKMMLIVNMVQGSFMATIAEGLTLAQVTGQSQQTLLDILNQGQLASIFLDQKCQNILQGNFKPDFYLKYIQKDLRLAIALGDAVNHPTPMAAAANEVYKRAKALDQSDNDMSAVYRAYIH",Neither the PWWP domain (NP.d1) nor the dehydrogenase domain (NP.d5) interacted with LSD2
